Test system: Rattus norvegicus
Assay: Hypolipidemic activity in COBBS-CD rat assessed as reduction in serum triglyceride level at 0.01% administered with chow diet after 5 days relative to control
Format: functional
Set-up: scale not given: the % may be the effect or the level left
Summary of the method: (§1)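 The compound was given in ground chow at 0.1, 0.03 or 0.01% w/w (about 100, 30 and 10 mg/kg) to male COBBS-CD rats (n=4; solvent-chow controls n=8) for 5 days ad libitum. Rats were killed by decapitation and blood collected. Serum triglycerides were assayed by an automated method and compared with controls; ± values are SD.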

SMILES	Activity
COC(=O)C(Oc1ccc(C(C)(C)C)cc1)c1ccc(Oc2cccc(C(F)(F)F)c2)cc1 (stereo unspecified)	52%
COC(=O)C(Oc1ccc(C(F)(F)F)cc1)c1ccc(Oc2ccc(Cl)cc2)cc1 (stereo unspecified)	60%
COC(=O)C(Oc1ccc(Cl)cc1)c1ccc(Oc2ccc(S(C)(=O)=O)cc2)cc1 (stereo unspecified)	11%
COC(=O)C(Oc1cccc(C(F)(F)F)c1)c1ccc(Oc2ccc(C#N)cc2)cc1 (stereo unspecified)	-37%
COC(=O)C(Oc1ccc(C2(C)CCCCC2)cc1)c1ccc(Oc2ccc(Cl)cc2)cc1 (stereo unspecified)	64%
COC(=O)C(C)(Oc1ccc(Cl)cc1)c1ccc(Oc2ccc(Cl)cc2)cc1 (stereo unspecified)	39%
COC(=O)C(Oc1ccc(Cl)cc1)c1ccc(Oc2ccc(Cl)cc2)cc1 (stereo unspecified)	39%

Test system: Rattus norvegicus
Assay: Hypolipidemic activity in COBBS-CD rat assessed as reduction in serum triglyceride level at 0.3% administered with chow diet after 5 days relative to control
Format: functional
Set-up: scale not given: the % may be the effect or the level left

SMILES	Activity
CCOC(=O)C(C)(C)Oc1ccc(Cl)cc1 [CLOFIBRATE]	58%

Test system: Rattus norvegicus
Assay: Hypolipidemic activity in COBBS-CD rat assessed as reduction in serum sterol level at 0.01% administered with chow diet after 5 days relative to control
Format: functional
Set-up: scale not given: the % may be the effect or the level left
Summary of the method: (§2)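 Male COBBS-CD rats, four per treated group and eight per control group. The compound was mixed into ground rat chow at 0.1, 0.03 or 0.01% w/w (about 100, 30 and 10 mg/kg). Control chow received only the mixing solvent (methanol-chloroform 1:3 v/v). Food and water were ad libitum for 5 days, then rats were decapitated and blood collected. Serum sterols were measured by an automated method and expressed relative to controls; ± values are SD.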

SMILES	Activity
COC(=O)C(Oc1ccc(C(C)(C)C)cc1)c1ccc(Oc2cccc(C(F)(F)F)c2)cc1 (stereo unspecified)	12%
COC(=O)C(Oc1ccc(C(F)(F)F)cc1)c1ccc(Oc2ccc(Cl)cc2)cc1 (stereo unspecified)	24%
COC(=O)C(Oc1ccc(Cl)cc1)c1ccc(Oc2ccc(S(C)(=O)=O)cc2)cc1 (stereo unspecified)	8%
COC(=O)C(Oc1cccc(C(F)(F)F)c1)c1ccc(Oc2ccc(C#N)cc2)cc1 (stereo unspecified)	12%
COC(=O)C(Oc1ccc(C2(C)CCCCC2)cc1)c1ccc(Oc2ccc(Cl)cc2)cc1 (stereo unspecified)	26%
COC(=O)C(C)(Oc1ccc(Cl)cc1)c1ccc(Oc2ccc(Cl)cc2)cc1 (stereo unspecified)	9%
COC(=O)C(Oc1ccc(Cl)cc1)c1ccc(Oc2ccc(Cl)cc2)cc1 (stereo unspecified)	16%

Test system: Rattus norvegicus
Assay: Hypolipidemic activity in COBBS-CD rat assessed as reduction in serum triglyceride level at 0.1% administered with chow diet after 5 days relative to control
Format: functional
Set-up: scale not given: the % may be the effect or the level left
Summary of the method: as §1

SMILES	Activity
CCOC(=O)C(C)(C)Oc1ccc(Cl)cc1 [CLOFIBRATE]	30%
COC(=O)C(Oc1ccc(C(C)(C)C)cc1)c1ccc(Oc2cccc(C(F)(F)F)c2)cc1 (stereo unspecified)	77%
COC(=O)C(Oc1ccc(C(F)(F)F)cc1)c1ccc(Oc2ccc(Cl)cc2)cc1 (stereo unspecified)	53%
COC(=O)C(Oc1ccc(Cl)cc1)c1ccc(Oc2ccc(S(C)(=O)=O)cc2)cc1 (stereo unspecified)	22%
COC(=O)C(Oc1cccc(C(F)(F)F)c1)c1ccc(Oc2ccc(C#N)cc2)cc1 (stereo unspecified)	50%
COC(=O)C(Oc1ccc(C2(C)CCCCC2)cc1)c1ccc(Oc2ccc(Cl)cc2)cc1 (stereo unspecified)	65%
COC(=O)C(C)(Oc1ccc(Cl)cc1)c1ccc(Oc2ccc(Cl)cc2)cc1 (stereo unspecified)	63%
COC(=O)C(Oc1ccc(Cl)cc1)c1ccc(Oc2ccc(Cl)cc2)cc1 (stereo unspecified)	56%

Test system: Rattus norvegicus
Assay: Hypolipidemic activity in COBBS-CD rat assessed as reduction in serum sterol level at 0.3% administered with chow diet after 5 days relative to control
Format: functional
Set-up: scale not given: the % may be the effect or the level left

SMILES	Activity
CCOC(=O)C(C)(C)Oc1ccc(Cl)cc1 [CLOFIBRATE]	19%

Test system: Rattus norvegicus
Assay: Hypolipidemic activity in COBBS-CD rat assessed as reduction in serum triglyceride level at 0.03% administered with chow diet after 5 days relative to control
Format: functional
Set-up: scale not given: the % may be the effect or the level left
Summary of the method: as §1

SMILES	Activity
COC(=O)C(Oc1ccc(C(C)(C)C)cc1)c1ccc(Oc2cccc(C(F)(F)F)c2)cc1 (stereo unspecified)	70%
COC(=O)C(Oc1ccc(C(F)(F)F)cc1)c1ccc(Oc2ccc(Cl)cc2)cc1 (stereo unspecified)	51%
COC(=O)C(Oc1ccc(Cl)cc1)c1ccc(Oc2ccc(S(C)(=O)=O)cc2)cc1 (stereo unspecified)	-11%
COC(=O)C(Oc1cccc(C(F)(F)F)c1)c1ccc(Oc2ccc(C#N)cc2)cc1 (stereo unspecified)	34%
COC(=O)C(Oc1ccc(C2(C)CCCCC2)cc1)c1ccc(Oc2ccc(Cl)cc2)cc1 (stereo unspecified)	70%
COC(=O)C(C)(Oc1ccc(Cl)cc1)c1ccc(Oc2ccc(Cl)cc2)cc1 (stereo unspecified)	44%
COC(=O)C(Oc1ccc(Cl)cc1)c1ccc(Oc2ccc(Cl)cc2)cc1 (stereo unspecified)	48%

Test system: Rattus norvegicus
Assay: Hypolipidemic activity in COBBS-CD rat assessed as reduction in serum sterol level at 0.1% administered with chow diet after 5 days relative to control
Format: functional
Set-up: scale not given: the % may be the effect or the level left
Summary of the method: as §2

SMILES	Activity
CCOC(=O)C(C)(C)Oc1ccc(Cl)cc1 [CLOFIBRATE]	0%
COC(=O)C(Oc1ccc(C(C)(C)C)cc1)c1ccc(Oc2cccc(C(F)(F)F)c2)cc1 (stereo unspecified)	26%
COC(=O)C(Oc1ccc(C(F)(F)F)cc1)c1ccc(Oc2ccc(Cl)cc2)cc1 (stereo unspecified)	20%
COC(=O)C(Oc1ccc(Cl)cc1)c1ccc(Oc2ccc(S(C)(=O)=O)cc2)cc1 (stereo unspecified)	15%
COC(=O)C(Oc1cccc(C(F)(F)F)c1)c1ccc(Oc2ccc(C#N)cc2)cc1 (stereo unspecified)	32%
COC(=O)C(Oc1ccc(C2(C)CCCCC2)cc1)c1ccc(Oc2ccc(Cl)cc2)cc1 (stereo unspecified)	18%
COC(=O)C(C)(Oc1ccc(Cl)cc1)c1ccc(Oc2ccc(Cl)cc2)cc1 (stereo unspecified)	39%
COC(=O)C(Oc1ccc(Cl)cc1)c1ccc(Oc2ccc(Cl)cc2)cc1 (stereo unspecified)	33%

Test system: Rattus norvegicus
Assay: Hypolipidemic activity in COBBS-CD rat assessed as reduction in serum sterol level at 0.03% administered with chow diet after 5 days relative to control
Format: functional
Set-up: scale not given: the % may be the effect or the level left
Summary of the method: as §2

SMILES	Activity
COC(=O)C(Oc1ccc(C(C)(C)C)cc1)c1ccc(Oc2cccc(C(F)(F)F)c2)cc1 (stereo unspecified)	35%
COC(=O)C(Oc1ccc(C(F)(F)F)cc1)c1ccc(Oc2ccc(Cl)cc2)cc1 (stereo unspecified)	28%
COC(=O)C(Oc1ccc(Cl)cc1)c1ccc(Oc2ccc(S(C)(=O)=O)cc2)cc1 (stereo unspecified)	-1%
COC(=O)C(Oc1cccc(C(F)(F)F)c1)c1ccc(Oc2ccc(C#N)cc2)cc1 (stereo unspecified)	24%
COC(=O)C(Oc1ccc(C2(C)CCCCC2)cc1)c1ccc(Oc2ccc(Cl)cc2)cc1 (stereo unspecified)	13%
COC(=O)C(C)(Oc1ccc(Cl)cc1)c1ccc(Oc2ccc(Cl)cc2)cc1 (stereo unspecified)	14%
COC(=O)C(Oc1ccc(Cl)cc1)c1ccc(Oc2ccc(Cl)cc2)cc1 (stereo unspecified)	23%

Reference: ChEMBL document CHEMBL3244011, “(Aryloxy)[p-(aryloxy)phenyl]- and (aryloxy)[p-(arylthio)phenyl]acetic acids and esters as hypolipidemic agents” (1979)
